Reference: ChEMBL document CHEMBL4354867, “Validation and Characterization of Five Distinct Novel Inhibitors of Human Cytomegalovirus” (J Med Chem, 2020)
pEC50: −log10 of the molar value. Calls of active or inactive are those of the source. No cut-off for these calls is given here.

Key:
Human betaherpesvirus 5 [1] = assay: Inhibition of viral protein expression in HCMV Towne infected in human HFF cells assessed as reduction in IE1 expression at 3 uM treated with compound for 24 hrs followed by viral infection at MOI of 1 PFU/cell measured at 72 hrs post infection by Western blot analysis; type: functional, organism-based; conditions: strain Towne
Summary of the method: (§1)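 HFFs pretreated with compound, then infected with HCMV Towne at MOI 1, 0.1 or 0.01. Viral proteins in cell lysates detected at 72 hpi by SDS-PAGE (8–10%), PVDF transfer and chemiluminescent immunoblot. Images from a representative experiment.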

Human betaherpesvirus 5 [2] = assay: Antiviral activity against HCMV Towne infected in human HFF cells assessed as reduction in plaque formation treated with compound following viral infection at MOI of 1 PFU/cell and measured at 10 days post-infection in presence of letermovir by crystal violet staining based assay; type: functional, organism-based; conditions: Human betaherpesvirus 5, strain Towne, 240 h
Human betaherpesvirus 5 [3] = assay: Antiviral activity against GCV-resistant HCMV Towne infected in human HFF cells assessed as reduction in plaque formation treated with compound following viral infection and incubated for 8 to 10 days by crystal violet staining based assay; type: functional, organism-based; conditions: Human betaherpesvirus 5, strain Towne
Human betaherpesvirus 5 [4] = assay: Antiviral activity against pp28-luciferase expressing HCMV Towne infected in human HFF cells assessed as reduction in viral entry by measuring viral replication at 1 to 10 uM treated with compound for 24 hrs followed by viral infection at MOI of 0.01 to 1 PFU/cell measured at 72 hrs post infection by luciferase reporter gene assay; type: functional, organism-based; conditions: strain Towne
Summary of the method: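 HFFs pretreated 24 h with compound, then infected with pp28-luciferase recombinant Towne HCMV (luciferase under the UL99 late promoter) at MOI 1, 0.1 or 0.01. Luciferase measured in cell lysates after 3 days. Triplicate values, mean ± SD.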

Human betaherpesvirus 5 [5] = assay: Inhibition of viral protein expression in HCMV Towne infected in human HFF cells assessed as reduction in UL84 expression at 3 uM treated with compound for 24 hrs followed by viral infection at MOI of 1 PFU/cell measured at 72 hrs post infection by Western blot analysis; type: functional, organism-based; conditions: strain Towne; summary of the method: as §1
Human betaherpesvirus 5 [6] = assay: Antiviral activity againstpp28-luciferase expressing HCMV Towne infected in human HFF cells assessed as reduction in viral replication treated with compound following viral infection at MOI of 1 PFU/cells measured after 3 days in presence of GCV by luciferase reporter gene assay; type: functional, organism-based; conditions: Human betaherpesvirus 5, strain Towne, 72 h
Summary of the method: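 HFFs in 96-well plates were infected with pp28-luciferase Towne HCMV, in which luciferase is driven by the UL99 late promoter, at MOI 1. A dose-response of each drug alone gave its EC₅₀. Combinations started at twice each EC₅₀ in DMEM with 4% FBS, followed by two-fold serial dilutions, and were added after infection. Luciferase was read in cell lysates at 72 hpi. The Bliss ratio is observed over expected inhibition.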

Human betaherpesvirus 5 [7] = assay: Inhibition of viral protein expression in HCMV Towne infected in human HFF cells assessed as reduction in IE1 expression at 3 uM treated with compound following viral infection at MOI of 1 PFU/cell measured at 72 hrs post infection by Western blot analysis; type: functional, organism-based; conditions: strain Towne
Summary of the method: (§2)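 HFFs infected with HCMV Towne (MOI 1), then treated with compound. Lysates taken at 72 hpi, equal protein loaded on 8–10% Tris-glycine SDS-PAGE and transferred to PVDF. Primary antibodies overnight at 4 °C, HRP secondary, chemiluminescent detection; β-actin as loading control.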

Human betaherpesvirus 5 [8] = assay: Antiviral activity against GCV-resistant HCMV Towne infected in human HFF cells assessed as reduction in plaque formation at 0.1 to 10 uM treated with compound for 24 hrs followed by viral infection at MOI of […] and measured after 10 days by crystal violet staining based assay; type: functional, organism-based; conditions: strain Towne
Summary of the method: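 Overlay of DMEM with 0.5% carboxymethylcellulose and 4% FBS, 37 °C. After 10 days plaques stained with crystal violet and counted. Data are mean ± SD of triplicates from a representative experiment.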

Human betaherpesvirus 5 [9] = assay: Inhibition of viral protein expression in HCMV Towne infected in human HFF cells assessed as reduction in UL44 expression at 3 uM treated with compound for 24 hrs followed by viral infection at MOI of 1 PFU/cell measured at 72 hrs post infection by Western blot analysis; type: functional, organism-based; conditions: strain Towne; summary of the method: as §1
Human betaherpesvirus 5 [10] = assay: Antiviral activity against HCMV TB40 infected in human HFF cells assessed as reduction in plaque formation treated with compound following viral infection and incubated for 8 to 10 days by crystal violet staining based assay; type: functional, organism-based; conditions: Human betaherpesvirus 5, TB40, HFF
Human alphaherpesvirus 2 = assay: Antiviral activity against HSV 2 infected in African green monkey Vero cells assessed as reduction in plaque formation incubated for 36 hrs by crystal violet staining based assay; type: functional, organism-based; conditions: vero
Summary of the method: (§3)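 Plaque reduction in Vero cells: virus adsorbed 60 min, then compound added in a carboxymethylcellulose overlay. Plaques counted after 36 h by crystal violet staining.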

Human betaherpesvirus 5 [11] = assay: Inhibition of viral protein expression in HCMV Towne infected in human HFF cells assessed as reduction in IE2 expression at 3 uM treated with compound for 24 hrs followed by viral infection at MOI of 1 PFU/cell measured at 72 hrs post infection by Western blot analysis; type: functional, organism-based; conditions: strain Towne; summary of the method: as §1
[12] = Antiviral activity against Mouse Cytomegalovirus Smith (ATCC VR-1399) infected in mouse MEF cells assessed as reduction in plaque formation measured after 3 days by crystal violet staining based assay; type: functional, cell-based, Murine cytomegalovirus (strain Smith); conditions: mef
Summary of the method: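 Plaque reduction with MCMV Smith in mouse embryonic fibroblasts, with compound in a carboxymethylcellulose overlay. Assay ended at 3 days and plaques counted after crystal violet staining.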

Human betaherpesvirus 5 [13] = assay: Inhibition of viral protein expression in HCMV Towne infected in human HFF cells assessed as reduction in IE2 expression at 3 uM treated with compound following viral infection at MOI of 1 PFU/cell measured at 72 hrs post infection by Western blot analysis; type: functional, organism-based; conditions: strain Towne; summary of the method: as §2
Human alphaherpesvirus 1 = assay: Antiviral activity against HSV 1 infected in African green monkey Vero cells assessed as reduction in plaque formation incubated for 36 hrs by crystal violet staining based assay; type: functional, organism-based; conditions: vero; summary of the method: as §3
Human betaherpesvirus 5 [14] = assay: Antiviral activity against HCMV TB40 infected in human HFF cells assessed as reduction in plaque formation at 1 to 10 uM treated with compound following viral infection at MOI of 100 PFU/ml and measured after 10 days by crystal violet staining based assay; type: functional, organism-based
Human betaherpesvirus 5 [15] = assay: Inhibition of viral protein expression in HCMV Towne infected in human HFF cells assessed as reduction in pp65 expression at 3 uM treated with compound for 24 hrs followed by viral infection at MOI of 1 PFU/cell measured at 72 hrs post infection by Western blot analysis; type: functional, organism-based; conditions: strain Towne; summary of the method: as §1
Human betaherpesvirus 5 [16] = assay: Inhibition of viral protein expression in HCMV Towne infected in human HFF cells assessed as reduction in pp65 expression at 3 uM treated with compound following viral infection at MOI of 1 PFU/cell measured at 72 hrs post infection by Western blot analysis; type: functional, organism-based; conditions: strain Towne; summary of the method: as §2
HFF = assay: Cytotoxicity against human HFF cells assessed as reduction in cell viability incubated for 72 hrs or 10 days by MTT assay; type: cell-based
Summary of the method: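 MTT assay on uninfected cells exposed to compound for 72 h or 8–10 days, matching the antiviral assay durations. MTT (5 mg/mL stock in PBS) added, then 2–3 h at 37 °C. Formazan absorbance read at 560 nm.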

Human betaherpesvirus 5 [17] = assay: Inhibition of viral protein expression in HCMV Towne infected in human HFF cells assessed as reduction in UL44 expression at 3 uM treated with compound for 24 hrs followed by viral infection at MOI of 0.01 PFU/cell measured at 72 hrs post infection by Western blot analysis; type: functional, organism-based; conditions: strain Towne; summary of the method: as §1

COc1ccc(Cl)cc1C(=O)Nc1ccc(NC(=O)c2ccco2)cc1
inhibition (Human betaherpesvirus 5 [1]): inactive
pEC50 (Human betaherpesvirus 5 [2]): 6.49
pEC50 (Human betaherpesvirus 5 [3]): 6.60
Activity (Human betaherpesvirus 5 [4]): Active
inhibition (Human betaherpesvirus 5 [5]): inactive
pEC50 (Human betaherpesvirus 5 [6]): 6.14
inhibition (Human betaherpesvirus 5 [7]): inactive
Activity (Human betaherpesvirus 5 [8]): Active
inhibition (Human betaherpesvirus 5 [9]): inactive
pEC50 (Human betaherpesvirus 5 [10]): 6.92
EC50 (Human alphaherpesvirus 2): Not Active
inhibition (Human betaherpesvirus 5 [11]): inactive
EC50 [12]: Not Active
inhibition (Human betaherpesvirus 5 [13]): inactive
EC50 (Human alphaherpesvirus 1): Not Active
Activity (Human betaherpesvirus 5 [14]): Active
inhibition (Human betaherpesvirus 5 [15]): inactive
inhibition (Human betaherpesvirus 5 [16]): inactive
CC50 (HFF): > 500 µM
inhibition (Human betaherpesvirus 5 [17]): Active
